The text below walks through data of BindingDB's records for doi:10.1016/j.ejmech.2017.02.062 (Padmashri Vikhe Patil College of Arts, 2017).

pIC50: −log10 of the molar value.

One test has as its target T1, Retinoblastoma-associated protein (Homo sapiens, UniProt P06400).
T1 sequence (P06400 whole entry): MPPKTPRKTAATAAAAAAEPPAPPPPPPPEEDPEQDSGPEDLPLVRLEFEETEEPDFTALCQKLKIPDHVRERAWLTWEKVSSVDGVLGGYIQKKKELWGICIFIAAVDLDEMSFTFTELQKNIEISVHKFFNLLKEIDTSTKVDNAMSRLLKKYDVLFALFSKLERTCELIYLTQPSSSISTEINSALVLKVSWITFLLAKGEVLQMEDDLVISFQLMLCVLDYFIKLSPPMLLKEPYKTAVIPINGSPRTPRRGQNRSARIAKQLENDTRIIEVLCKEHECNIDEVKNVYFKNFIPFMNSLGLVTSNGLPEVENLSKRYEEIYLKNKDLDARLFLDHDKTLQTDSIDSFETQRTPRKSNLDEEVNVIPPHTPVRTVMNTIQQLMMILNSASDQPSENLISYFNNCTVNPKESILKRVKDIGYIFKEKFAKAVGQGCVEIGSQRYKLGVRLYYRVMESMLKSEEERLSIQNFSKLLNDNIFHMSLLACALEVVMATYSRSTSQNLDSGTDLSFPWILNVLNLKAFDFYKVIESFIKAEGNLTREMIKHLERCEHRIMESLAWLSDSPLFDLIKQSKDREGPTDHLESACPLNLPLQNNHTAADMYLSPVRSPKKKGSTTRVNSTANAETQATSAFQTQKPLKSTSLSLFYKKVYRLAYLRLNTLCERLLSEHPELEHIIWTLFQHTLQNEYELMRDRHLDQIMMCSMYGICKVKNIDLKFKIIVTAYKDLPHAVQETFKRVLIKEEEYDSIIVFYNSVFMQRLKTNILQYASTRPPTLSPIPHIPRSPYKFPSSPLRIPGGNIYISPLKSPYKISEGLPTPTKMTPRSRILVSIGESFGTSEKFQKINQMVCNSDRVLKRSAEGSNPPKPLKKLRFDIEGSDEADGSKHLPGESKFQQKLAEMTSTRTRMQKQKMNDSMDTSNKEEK
The test is described as follows: ChEBML_1684306.
In turn, `c1ccc2c3c([nH]c2c1)C(NC1CCCCC1)CCC3` (stereo not drawn) showed a negative-log IC50 (pIC50) of 4.82.

On to `c1ccc2c3c([nH]c2c1)C(NC1CCCC1)CCC3` (stereo not drawn), for which the pIC50 is 5.00.

`O=S(=O)(NC1CCCc2c1[nH]c1ccccc21)c1ccc(F)cc1` (stereo not drawn) gave a negative-log IC50 (pIC50) of 5.04.

Take `N#Cc1ccc(S(=O)(=O)NC2CCCc3c2[nH]c2ccccc32)cc1` (stereo not drawn): the negative logarithm of the IC50 (pIC50) was less than 4.00.

The compound `c1ccc2c3c([nH]c2c1)CC(NC1CCCC1)CC3` (stereo not drawn) had a negative-log IC50 (pIC50) of 5.00.

Compound `CC1CCC(NC2CCc3c([nH]c4ccccc34)C2)C1` (stereo not drawn) had a pIC50 of 4.76.

In turn, `c1ccc2c3c([nH]c2c1)CC(NC1CCOCC1)CC3` (stereo not drawn) had a pIC50 of less than 4.00.

Compound `O=S(=O)(NC1CCc2c([nH]c3ccccc23)C1)c1ccc(F)cc1` (stereo not drawn) gave a negative logarithm of the IC50 (pIC50) of 5.02.

For `N#Cc1ccc(S(=O)(=O)NC2CCc3c([nH]c4ccccc34)C2)cc1` (stereo not drawn), the pIC50 is less than 4.00.

Compound `COc1cccc(C(=O)NC2CCc3c([nH]c4ccccc34)C2)c1` (stereo not drawn) showed a pIC50 of less than 4.00.

`O=C(NC1CCc2c([nH]c3ccccc23)C1)c1ccccc1F` (stereo not drawn) showed a pIC50 of less than 4.00.

The compound `c1ccc(CNC2CCc3c([nH]c4ccccc34)C2)cc1` (stereo not drawn) had a negative-log IC50 (pIC50) of 5.16.

For `Cc1ccc2[nH]c3c(c2c1)CCC(NC1CCC(C)C1)C3` (stereo not drawn), the negative-log IC50 (pIC50) is 5.70.

Take `Cc1ccc2[nH]c3c(c2c1)CCC(NCc1ccccc1)C3` (stereo not drawn): the pIC50 was 5.66.

In turn, `CC1CCC(NC2CCCc3c2[nH]c2ccc([N+](=O)[O-])cc32)C1` (stereo not drawn) had a pIC50 of 5.32.

Compound `Cc1ccc(CNC2CCc3c(n(C)c4ccccc34)C2)cc1` (stereo not drawn) gave a pIC50 of 5.46.

As to `O=S(=O)(NC1CCCc2c1[nH]c1ccccc21)c1cccnc1` (stereo not drawn), the negative logarithm of the IC50 (pIC50) was less than 4.00.

Consider `c1ccc2c3c([nH]c2c1)CC(NC1CCCCC1)CC3` (stereo not drawn), for which the pIC50 was 4.96.

`O=S(=O)(NC1CCc2c([nH]c3ccccc23)C1)c1cccnc1` (stereo not drawn) showed a negative-log IC50 (pIC50) of less than 4.00.

`O=C(NC1CCc2c([nH]c3ccccc23)C1)c1cccc(F)c1` (stereo not drawn): the negative logarithm of the IC50 (pIC50) is 4.00.

Consider `Cc1ccc(CNC2CCc3c([nH]c4ccccc34)C2)cc1` (stereo not drawn), for which the pIC50 was 5.39.

In the case of `Cc1ccc(CNC2CCc3c([nH]c4ccc(C)cc34)C2)cc1` (stereo not drawn), the pIC50 was 5.54.

In another test the target is T1, Retinoblastoma-associated protein. Nature of the test: Inhibition of retinoblastoma protein phosphorylation in human MDA-MB-231 cells after 16 hrs by Hoechst 33342 staining based fluorescence assay. The method in brief: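 Fixation in 3.7% formaldehyde, 0.1% Triton X permeabilization, anti-pRb primary with Dylight 549 secondary; nuclei counterstained with Hoechst 33342; high-content imaging on ArrayScan reader.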
Consider `CC1CCC(NC2CCCc3c2[nH]c2ccccc32)C1` (stereo not drawn), for which the pIC50 was 4.82.
